# NR2E3 ag-1 = human photoreceptor-specific nuclear receptor agonism. 360,000 tested, 0.35% active. AID 602229. CHO-S Gal4-NCOR/VP16-NR2E3 two-hybrid, luciferase. inhibition of corepressor binding, % at 3.98 µM;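 active means inhibition above the mean of all tested compounds plus 3 SD, cut at about 70% in these data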;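 further: 0% = DMSO with NR2E3 transfected cells and 100% = cells lacking NR2E3 construct; higher means lower luciferase signal from less NR2E3 corepressor binding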
# NR2E3 ag-2 = agonists of human nuclear receptor NR2E3 | Q9Y5X4 | GST-NR2E3/biotin-RetCOR TR-FRET, 1536-well | inhibition of corepressor binding, % at 4.78 µM | 320,000 tested, 0.12% active;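 active means percent inhibition above the cutoff of mean plus 3 SD of all tested compounds, set per screening campaign, cut at about 20% in these data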;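 further: 0% = DMSO wells and 100% = biotin wells as full block of FRET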
#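 Material: NR2E3–RetCOR corepressor complex | Quantity: 1.35 nM GST-tagged NR2E3 final | Schedule: 5 h at 4 °C | Replication: Singlicate compound wells | Reagent: RetCOR corepressor, biotinylated, 7 nM | Controls: Biotin wells as high control, 0.6% DMSO wells as low control | Signal: TR-FRET, Eu(K)-anti-GST donor, streptavidin-D2 acceptor, ex 340, em 617/671 nm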
# EP2 modulator = modulates human prostaglandin E2 receptor EP2 signaling. P43116. EP2-expressing cells, cAMP HTRF FRET, PGE2 co-stimulation. induction, % at 25 µM. 260,000 tested, 0.83% active;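 active means compounds whose cAMP rise, as percent of the full-agonist control response, exceeds 60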;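 further: rat C6 glioma line stably carrying human EP2 under a CMV promoter; the protocol text gives 20 µM as final concentration; 100% = response of wells given 1 µM PGE2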
# EP2 antag = EP2 receptor (human) inhibition; P43116; C6 glioma cells expressing human EP2, cAMP TR-FRET; cells stimulated with saturating PGE2; inhibition, % at 25 µM; 260,000 tested, 0.52% active;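 active means percent inhibition above 40 after rounding to a whole number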;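 further: rat C6 glioma host cells with rolipram phosphodiesterase inhibitor present; the protocol text gives 20 µM as final concentration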
# Furin inh = human furin inhibition. P09958. purified furin, fluorogenic substrate cleavage. inhibition, % at 20 µM or 30 µM. 220,000 tested, 0.061% active. AID 463115; in the data active means inhibition above about 25%
# Target sequence (P09958 108-714 limits assumed): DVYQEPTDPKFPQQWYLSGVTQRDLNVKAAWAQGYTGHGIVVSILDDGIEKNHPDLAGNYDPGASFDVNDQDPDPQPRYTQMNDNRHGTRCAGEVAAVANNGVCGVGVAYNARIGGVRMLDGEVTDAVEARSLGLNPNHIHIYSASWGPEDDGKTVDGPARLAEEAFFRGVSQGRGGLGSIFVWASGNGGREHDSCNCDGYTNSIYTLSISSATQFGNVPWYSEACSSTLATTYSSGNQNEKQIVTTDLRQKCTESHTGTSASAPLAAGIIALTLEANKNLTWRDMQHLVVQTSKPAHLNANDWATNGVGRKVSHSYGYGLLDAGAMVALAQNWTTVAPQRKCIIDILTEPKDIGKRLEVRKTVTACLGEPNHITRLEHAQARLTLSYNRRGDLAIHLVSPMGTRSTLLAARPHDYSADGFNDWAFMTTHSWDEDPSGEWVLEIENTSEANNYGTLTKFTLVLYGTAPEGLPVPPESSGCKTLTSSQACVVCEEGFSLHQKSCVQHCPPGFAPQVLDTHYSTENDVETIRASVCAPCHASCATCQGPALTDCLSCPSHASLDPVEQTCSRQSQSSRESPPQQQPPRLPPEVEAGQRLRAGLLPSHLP
# JMJD2C inh = human JMJD2C demethylase inhibition; GST-JMJD2C(1-420) H3K9me3 demethylation, DELFIA europium; inhibition, % at 2.35 µM; 330,000 tested, 0.069% active; Q9H3R0;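 active means more than half of a compound's replicate wells show inhibition beyond 50%, single wells judged on their own value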;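 further: signal counts dimethyl H3K9 product captured on neutravidin plate; 0% = median of DMSO wells and 100% = 0.3 times that DMSO median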
# * = called active by the depositor; . = no result shown; ! = not confirmed by another sample. Hits are enriched below; roughly 1.3% of the tested compounds scored in any of these assays.
SMILES,NR2E3 ag-1,NR2E3 ag-2,EP2 modulator,EP2 antag,Furin inh,JMJD2C inh
CCOC(=O)c1cc2c(ccn2C)n1Cc1ccccc1C,-23,5,62*,4,-22,.
N#Cc1c(-c2ccc3c(c2)OCO3)cc(-c2ccccc2)nc1N,.,.,66*,15,.,.
CCOC(=O)Cc1csc(SCn2nnc3ccccc3c2=O)n1,-3,1,7,3,-15,2
COc1cccc(NC(=O)C2CCN(c3nc4ccccc4n3C)CC2)c1,.,.,-43,3,.,.
c1cc2c3c(cccc3c1)NC1(CCC3(CC1)Nc1cccc4cccc(c14)N3)N2,-28,-2,-42,89*,-36,8
COc1cc(/C=C2\SC(=S)N(NS(=O)(=O)c3ccc(C)cc3)C2=O)ccc1O,4,-12,-51,41*,3,5
Cc1cc(C)cc(NC(=O)Nc2ccc3c(c2)N(C)C(=O)CS3)c1,-11,4,-70,43*,-37,-3
CCC(C)C(=O)Nc1ccc(S(=O)(=O)N2CCCC2)cc1 (stereo unspecified),-5,1,-13,15,.,-3
Cc1ccc(S(=O)(=O)Nc2ccccc2C(=O)c2ccc(C)c(C)c2)cc1,.,.,4,45*,.,.
S=C(NCCSCc1ccc(Cl)cc1Cl)Nc1ccccc1,49,4,-30,21,-11,0
O=C(O)CCCCCCC1C(=O)NC(=O)N1CCC(O)C1CCCCC1 (stereo unspecified),-24,2,106*,9,-13,-19
Cc1nc2ccc(NC(=O)c3ccc(Cl)c([N+](=O)[O-])c3)cc2s1,-6,-1,-1,10,-23,-10
COc1ccc(Cc2nc3ccc(C(=O)N4C[C@@H](C)O[C@@H](C)C4)cc3o2)cc1OC,-82,2,.,.,.,-23
Cc1cc(Cc2cc(C)cc(C(C)(C)C)c2O)c(O)c(Cc2cc(C)cc(C(C)(C)C)c2O)c1,.,.,7,41*,.,.
CCOC(=O)[C@H]1[C@H]2COc3ccc(OC)cc3[C@@H]2N2C(=O)c3cc(C)ccc3NC(=O)[C@@]12C,6,0,.,.,.,52*
CCOC(=O)c1cnc(SCC(=O)Nc2cccc(C(=O)OC)c2)nc1N,.,.,-29,15,.,.
Cc1ccc2cc(CN(Cc3ccc4c(c3)OCO4)S(=O)(=O)c3ccc(F)cc3)c(=O)[nH]c2c1,.,.,5,4,.,.
COc1cc2c(cc1OC)C(O)C(O)(CO)C(C(=O)O)C2c1cc(OC)c(OC)c(OC)c1 (stereo unspecified),-30,.,.,.,.,.
CSc1ccc2c(c1)N(CCC1CCCCN1C)c1ccccc1S2 (stereo unspecified),-30,1,-19,13,-13,-16
c1ccc(CN2CCN(c3ncnc4c3[nH]c3ccccc34)CC2)cc1,70,2,-54,8,-32,2
CCC(Sc1ncccc1C(=O)O)C(=O)N1CCCC1 (stereo unspecified),-8,4,17,5,28*,0
CCN(CC)c1ccc2nc3ccc(N)cc3[n+](-c3ccccc3)c2c1,27,.,.,.,.,.
CCOc1ccc(NC(=O)c2sc(NC(=O)c3cccc(F)c3)c(C(=O)OC)c2C)cc1,.,.,-12,9,.,.
Cn1c(=O)c(C(=O)NCCCCl)c(O)c2ccccc21,.,.,-2,6,.,.
O=C(Nc1ccc(N2CCN(C(=O)c3ccc(Cl)cc3)CC2)cc1)c1ccc([N+](=O)[O-])o1,19,.,-50,121*,-31,8
SMILES,NR2E3 ag-1,NR2E3 ag-2,EP2 modulator,EP2 antag,Furin inh,JMJD2C inh
O=C(COc1ccccc1-c1ccccc1)c1ccccc1,4,-1,41,5,-14,3
C[C@H](Oc1ccc(Oc2cnc3ccc(Cl)cc3n2)cc1)C(=O)O,.,.,9,46*,.,.
COC(=O)C1C2C=CC3(CN(CCc4ccccc4)C(=O)C13)O2 (stereo unspecified),-18,1,-10,51*!,-15,3
Cc1cccc2cc(C(c3nnnn3Cc3ccccc3)N3CCCCC3)c(=O)[nH]c12 (stereo unspecified),.,.,68*,13,.,.
O=C1C=C(c2ccccc2)C(=O)N1Nc1ccccc1,-23,-3,-42,84*,-21,-7
CCc1ccc(NC(=O)COC(=O)c2ccccn2)cc1,.,.,-2,5,.,.
CCN(CC)S(=O)(=O)c1ccc(-c2nnc(SCc3nnc(-c4ccccc4)o3)o2)cc1,-8,3,26,105*,-22,3
Cc1ncoc1C(=O)NC1CCCc2c1cnn2-c1ccc(C(C)(C)C)cc1 (stereo unspecified),96*,.,.,.,.,-6
CC12CCC(C(=O)N(Cc3ccccc3)Cc3ccccc3)(OC1=O)C2(C)C (stereo unspecified),15,2,61*,18,-9,-16
CCOC(=O)C1=C(C)N(c2ccc(OC)cc2)C(=O)/C1=C\c1ccc(O)c(OCC)c1,3,0,31,41*,-6,15
C=Cn1ncc(CN2C[C@@H]3CCCN3C[C@@H]2Cc2ccccc2)c1C,.,.,-23,3,.,.
O=C1ON=C(c2ccccc2)/C1=C/c1ccc(O)cc1,-15,-2,.,.,.,2
COC(=O)c1c(NC(=O)Cc2ccccc2)sc(C)c1C,-6,-1,36,10,-3,1
Cc1cccc(-c2cc3nc4c(c(N5CCOCC5)n3n2)CCCC4)c1,-151,-2,61*,7,-21,30
O=C(CCCN1C(=O)/C(=C/c2ccccc2)SC1=S)Nc1cccc(O)c1,8,2,-80,70*,-3,1
CCCCn1c(NC(=O)c2ccc(F)cc2)c(C#N)c2nc3ccccc3nc21,.,22*,.,.,.,15
Cc1nn(-c2ccc(S(=O)(=O)O)cc2)c(O)c1N=Nc1ccc(-c2ccc(N=Nc3ccc4c(S(=O)(=O)O)cc(S(=O)(=O)O)c(N)c4c3O)c(O)c2)cc1O.[Cu].[Cu],.,.,21,54*,.,.
CCC(NC(=O)c1c(-c2ccncc2)noc1C)c1ccc(F)cc1 (stereo unspecified),.,.,-31,7,.,.
COc1ccccc1C1(O)CCCN(C(=O)c2cccc3c(C)c(C)[nH]c23)C1 (stereo unspecified),.,.,-122,9,.,.
Cc1cccc(N2CC(C(=O)OCC(=O)c3ccc(OC(=O)c4cccs4)cc3)CC2=O)c1C (stereo unspecified),11,1,-21,120*,-6,3
Oc1ccccc1C=NCCCCCCN=Cc1ccccc1O,-15,-2,62*,5,-27,5
CCc1ccc2[nH]c(=O)c(CN(Cc3ccc(C)cc3)Cc3nnnn3Cc3ccco3)cc2c1,.,.,14,13,.,.
COc1ccc(CNc2c(-c3ccc(OC)c(OC)c3)nc3ccccn23)cc1,.,.,-48,18,.,.
Cc1cc(C)n2nc(SCC(=O)Nc3ccccc3)nc2n1,0,1,17,5,-8,-6
Cc1ccc(C)c2[nH]c(=O)c(C(c3nnnn3Cc3ccccc3)N3CCCCCC3)cc12 (stereo unspecified),.,.,75*,15,.,.

# Screens deposited in PubChem by several laboratories.
